# Published values collected from several papers.
# Protocols differ between the studies behind these lines.
# nupG: nupG (Escherichia coli, UniProt P0AFF4)
# PIK3C3: Phosphatidylinositol 3-kinase catalytic subunit type 3 (PIK3C3, Homo sapiens, UniProt Q8NEB9)
# ESR1: Estrogen receptor (ESR1, Homo sapiens, UniProt P03372)
# ADRA2C: Alpha-2C adrenergic receptor (ADRA2C, Homo sapiens, UniProt P18825)
Compound,target,assay,setting,endpoint,value
COc1ccccc1/C=C/C(=O)NC(=S)Nc1ccc(S(=O)(=O)N(C)c2ccccc2)cc1,"G-protein coupled receptor 55 (GPR55, Homo sapiens, UniProt Q9Y2T6)","β-arrestin recruitment, agonist",,EC50,300 nM
OC[C@H]1OC(O)[C@H](O)[C@@H](O)[C@@H]1O (some centres unmarked),"Hexokinase-1 (Homo sapiens, UniProt P19367)","binding, MST",,Kd,158000 nM
Nc1ncnc2c1ncn2[C@@H]1O[C@H](CO)[C@@H](O)[C@H]1O,nupG,"binding, ITC",,Kd,99700 nM
Cc1nc(NC(=O)N2CCC[C@H]2C(N)=O)sc1-c1ccnc(C(C)(C)C(F)(F)F)c1,PIK3C3,"binding, competition with immobilised ligand",,Kd,24500 nM
CCCC[C@H](NC(=O)[C@H](C)c1c(C)[nH]c2ccc(O)cc12)c1ncc(-c2cc3ccccc3nc2OC)[nH]1,"Prostaglandin E2 receptor EP3 subtype (PTGER3, Homo sapiens, UniProt P43115)",cell-free assay,,Ki,5320 nM
ON=Cc1ccc(-c2ccc(O)c(F)c2)c(Cl)c1O,ESR1,"reporter gene, agonist, luciferase",,EC50,1630 nM
CC1Cc2ccccc2N1C(=O)NCCCCN(C)[C@@H]1Cc2cccc3[nH]c(=O)n(c23)C1 (mixture of isomers),"5-hydroxytryptamine receptor 1A (HTR1A, Homo sapiens, UniProt P08908)","ligand displacement, radioligand",,Ki,23.7 nM
CNc1nc(C#Cc2ccc(Cl)s2)nc2c1ncn2[C@H]1[C@H](O)[C@H](O)[C@]2(C(=O)OCc3ccccc3)C[C@H]12,"Nociceptin receptor (OPRL1, Homo sapiens, UniProt P41146)","ligand displacement, radioligand",,Ki,> 10000 nM
CCOc1cc(-c2nncn2C)ccc1Nc1ncc2cc(C)nc(NCC(C)(C)C)c2n1,"Serine/threonine-protein kinase PLK4 (PLK4, Homo sapiens, UniProt O00444)","binding, competition with immobilised ligand",,Kd,71 nM
C[C@]12CC[C@H](O)CC1=CC[C@@H]1[C@@H]2CC[C@]2(C)C(c3cccnc3)=CC[C@@H]12,ESR1,"ligand displacement in cells, radioligand",,Ki,390 nM
CCC(S)C(C)CO (centres unmarked),"OR2M3 (Homo sapiens, UniProt Q8NG83)","cAMP, agonist, luciferase",,EC50,1400 nM
CCCCN1CCC(COC(=O)c2ccc(N)c(OCF)c2)CC1,ADRA2C,"cell-free assay, radioligand",,Ki,778 nM
C[C@H]1Oc2cc(cnc2N)-c2c(nn(C)c2C#N)CN(C)C(=O)c2ccc(F)cc21,"Mitogen-activated protein kinase kinase kinase 13 (MAP3K13, Homo sapiens, UniProt O43283)",cell-free assay,lysate,Ki,32.7 nM
CCC(=O)N1CCC(C(=O)NCC(=O)N2CCN(c3nc(-c4cnc(N)nc4C(F)F)nc(N4CCOCC4)n3)CC2)CC1,PIK3C3,"binding, competition with immobilised ligand",,Kd,100 nM
Cc1occc(=O)c1O,"Carbonic anhydrase 14 (CA14, Homo sapiens, UniProt Q9ULX7)","enzyme activity, inhibitor, stopped-flow",,Ki,7200 nM
CN1CCN(c2ccc(Nc3ncc4cc(C#N)c(=O)n(C5CCCC5)c4n3)cc2)CC1,"Calcium/calmodulin-dependent protein kinase type II subunit beta (CAMK2B, Homo sapiens, UniProt Q13554)","enzyme activity, inhibitor",,IC50,> 10000 nM
Nc1ccn([C@@H]2O[C@H](CO)[C@@H](O)[C@H]2O)c(=O)n1,nupG,"binding, ITC",,Kd,144000 nM
CCCOc1cccc2nc(N)n(Cc3ccc(Cl)c(Cl)c3)c12,"Pteridine reductase (PTR1, Trypanosoma brucei brucei, UniProt O76290)","enzyme activity, inhibitor, absorbance",,Ki,50 nM
CCC(=O)N1CCC(C(=O)N(C)CC(=O)N2CCN(c3nc(-c4cnc(N)nc4C(F)F)nc(N4CCOCC4)n3)CC2)CC1,PIK3C3,"binding, competition with immobilised ligand",,Kd,405 nM
Nc1ccnc2ccccc12,ADRA2C,"ligand displacement, radioligand",cell membranes,Ki,81300 nM
